Assays:
Assay type in all cases: functional
[1] = system: MDA-MB-231; test: Growth inhibition of human MDA-MB-231 cells assessed as cell growth at 10 nM relative to untreated control; details: read-out: Activity
[2] = system: HOP-62; test: Growth inhibition of human HOP62 cells assessed as cell growth at 100 nM relative to untreated control; details: read-out: Activity
Outline: (§1)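 Run externally at the National Cancer Institute as a 59-cell-line panel screen, with concentrations up to 100 μM. Growth was scored relative to control, where negative growth or total cell kill was possible. Data are in the Supporting Information.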

[3] = system: NCI-H322M; test: Growth inhibition of human NCI-H322M cells assessed as cell growth at 100 nM relative to untreated control; details: read-out: Activity
[4] = system: NCI-H460; test: Growth inhibition of human NCI-H460 cells assessed as cell growth at 100 nM relative to untreated control; details: read-out: Activity
[5] = system: SF-539; test: Growth inhibition of human SF539 cells assessed as cell growth at 100 nM relative to untreated control; details: read-out: Activity
[6] = system: U-251; test: Growth inhibition of human U251 cells assessed as cell growth at 100 nM relative to untreated control; details: read-out: Activity
[7] = system: A498; test: Growth inhibition of human A498 cells assessed as cell growth at 100 nM relative to untreated control; details: read-out: Activity
[8] = system: HL-60(TB); test: Growth inhibition of human HL-60(TB) cells assessed as cell growth at 1 uM relative to untreated control; details: read-out: Activity
[9] = system: HOP-62; test: Growth inhibition of human HOP62 cells assessed as cell growth at 1 uM relative to untreated control; details: read-out: Activity; outline: as §1
[10] = system: HCC 2998; test: Growth inhibition of human HCC2998 cells assessed as cell growth at 1 uM relative to untreated control; details: read-out: Activity; outline: as §1
[11] = system: KM12; test: Growth inhibition of human KM12 cells assessed as cell growth at 1 uM relative to untreated control; details: read-out: Activity
[12] = system: NCI-H522; test: Growth inhibition of human NCI-H522 cells assessed as cell growth at 1 nM relative to untreated control; details: read-out: Activity
[13] = system: KM12; test: Growth inhibition of human KM12 cells assessed as cell growth at 1 nM relative to untreated control; details: read-out: Activity
[14] = system: SNB-19; test: Growth inhibition of human SNB19 cells assessed as cell growth at 1 nM relative to untreated control; details: read-out: Activity
[15] = system: Malme-3M; test: Growth inhibition of human MALME-3M cells assessed as cell growth at 1 nM relative to untreated control; details: read-out: Activity
[16] = system: MDA-MB-435; test: Growth inhibition of human MDA-MB-435 cells assessed as cell growth at 1 nM relative to untreated control; details: read-out: Activity
[17] = system: SK-MEL-2; test: Growth inhibition of human SK-MEL-2 cells assessed as cell growth at 1 nM relative to untreated control; details: read-out: Activity
[18] = system: UACC-257; test: Growth inhibition of human UACC257 cells assessed as cell growth at 1 uM relative to untreated control; details: read-out: Activity
[19] = system: OVCAR-8; test: Growth inhibition of human OVCAR8 cells assessed as cell growth at 1 uM relative to untreated control; details: read-out: Activity
[20] = system: UACC-62; test: Growth inhibition of human UACC62 cells assessed as cell growth at 1 nM relative to untreated control; details: read-out: Activity
[21] = system: IGROV-1; test: Growth inhibition of human IGROV1 cells assessed as cell growth at 1 nM relative to untreated control; details: read-out: Activity
[22] = system: NCI/ADR-RES; test: Growth inhibition of human NCI/ADR-RES cells assessed as cell growth at 1 nM relative to untreated control; details: read-out: Activity
[23] = system: SK-OV-3; test: Growth inhibition of human SKOV3 cells assessed as cell growth at 1 nM relative to untreated control; details: read-out: Activity
[24] = system: 786-0; test: Growth inhibition of human 786-0 cells assessed as cell growth at 1 nM relative to untreated control; details: read-out: Activity
[25] = system: A498; test: Growth inhibition of human A498 cells assessed as cell growth at 1 nM relative to untreated control; details: read-out: Activity
[26] = system: A498; test: Growth inhibition of human A498 cells assessed as cell growth at 1 uM relative to untreated control; details: read-out: Activity
[27] = Growth inhibition of human […] cells assessed as cell growth at 10 uM relative to untreated control; details: read-out: Activity
[28] = system: A549; test: Growth inhibition of human A549 cells assessed as cell growth at 10 uM relative to untreated control; details: read-out: Activity
[29] = system: NCI-H322M; test: Growth inhibition of human NCI-H322M cells assessed as cell growth at 10 uM relative to untreated control; details: read-out: Activity
[30] = system: SF-295; test: Growth inhibition of human SF295 cells assessed as cell growth at 10 uM relative to untreated control; details: read-out: Activity
[31] = Growth inhibition of human Hs 578T cells assessed as cell growth at 10 uM relative to untreated control; details: read-out: Activity
[32] = system: T47D; test: Growth inhibition of human T47D cells assessed as cell growth at 10 uM relative to untreated control; details: read-out: Activity
[33] = system: K562; test: Growth inhibition of human K562 cells
[34] = system: NCI-H460; test: Growth inhibition of human NCI-H460 cells
[35] = system: SNB-19; test: Growth inhibition of human SNB19 cells
[36] = system: M14; test: Growth inhibition of human M14 cells
[37] = system: OVCAR-3; test: Growth inhibition of human OVCAR-3 cells; details: read-out: LC50 (the source's name)
[38] = system: OVCAR-8; test: Growth inhibition of human OVCAR8 cells
[39] = system: PC-3; test: Antitumor activity against human PC3 cells xenografted in athymic BALB/c mouse assessed as reduction in tumor volume at 10 mg/kg, ip dosed every other day for 28 days relative to untreated control; design: scale not given: the % may be the effect or the level left; details: route intraperitoneal
Outline: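 Male athymic Balb/c nude mice (18-22 g) got 3 × 10⁶ PC-3 cells subcutaneously in the right axillary region. After one week they were randomized into two groups of four. Dosing was 10 mg/kg ip or vehicle once every other day for 28 days. Vehicle was DMSO stock diluted in 1:1 PEG 400/PBS. Tumour volume was measured by caliper as length × width × height/2. Data are mean ± SEM (n = 4).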

[40] = system: NCI-H226; test: Growth inhibition of human NCI-H226 cells assessed as cell growth at 1 nM relative to untreated control; details: read-out: Activity
[41] = system: RXF 393; test: Growth inhibition of human RXF393 cells
[42] = system: HCC 2998; test: Growth inhibition of human HCC2998 cells assessed as cell growth at 10 nM relative to untreated control; details: read-out: Activity; outline: as §1
[43] = system: SNB-75; test: Growth inhibition of human SNB75 cells assessed as cell growth at 10 nM relative to untreated control; details: read-out: Activity
[44] = system: UACC-257; test: Growth inhibition of human UACC257 cells assessed as cell growth at 10 nM relative to untreated control; details: read-out: Activity
[45] = system: A498; test: Growth inhibition of human A498 cells assessed as cell growth at 10 nM relative to untreated control; details: read-out: Activity
[46] = read-out: LC50 (the source's name)

COc1ccc2c(c1)[nH]c1c(C)c(OS(=O)(=O)c3cccc4c(N(C)C)cccc34)ccc12
growth at 0.01 µM [1]: 86%
growth at 0.1 µM [2]: 106%
growth at 0.1 µM [3]: 94%
growth at 0.1 µM [4]: 98%
growth at 0.1 µM [5]: 87%
growth at 0.1 µM [6]: 92%
growth at 0.1 µM [7]: 59%
growth at 1 µM [8]: -9%
growth at 1 µM [9]: 55%
growth at 1 µM [10]: 52%
growth at 1 µM [11]: 21%
growth at 0.001 µM [12]: 109%
growth at 0.001 µM [13]: 110%
growth at 0.001 µM [14]: 97%
growth at 0.001 µM [15]: 93%
growth at 0.001 µM [16]: 100%
growth at 0.001 µM [17]: 115%
growth at 1 µM [18]: 51%
growth at 1 µM [19]: 44%
growth at 0.001 µM [20]: 89%
growth at 0.001 µM [21]: 111%
growth at 0.001 µM [22]: 107%
growth at 0.001 µM [23]: 103%
growth at 0.001 µM [24]: 101%
growth at 0.001 µM [25]: 93%
growth at 1 µM [26]: 15%
growth at 10 µM [27]: -2%
growth at 10 µM [28]: 12%
growth at 10 µM [29]: 34%
growth at 10 µM [30]: 1%
growth at 10 µM [31]: -1%
growth at 10 µM [32]: 2%
GI50 [33]: 3.01 µM
TGI [33]: > 100 µM
CC50 [33, 46]: > 100 µM
GI50 [34]: 3.46 µM
TGI [34]: 55.5 µM
CC50 [34, 46]: > 100 µM
GI50 [35]: 7.88 µM
TGI [35]: > 100 µM
CC50 [35, 46]: > 100 µM
GI50 [36]: 50.2 µM
TGI [36]: > 100 µM
CC50 [36, 46]: > 100 µM
CC50 [37]: > 100 µM
GI50 [38]: 79.6 µM
TGI [38]: > 100 µM
CC50 [38, 46]: > 100 µM
Activity [39]: 40%
growth at 0.001 µM [40]: 91%
GI50 [41]: 2.44 µM
TGI [41]: 5.95 µM
CC50 [41, 46]: > 100 µM
growth at 0.01 µM [42]: 101%
growth at 0.01 µM [43]: 118%
growth at 0.01 µM [44]: 109%
growth at 0.01 µM [45]: 83%

From ChEMBL document CHEMBL1157638, “Fluorescent epigenetic small molecule induces expression of the tumor suppressor ras-association domain family 1A and inhibits human prostate xenograft” (J Med Chem, 2010)
